Assay [1] relates to NCI-H661. Nature of the assay: Antiproliferative activity against human NCI-H661 cells after 48 hrs by XTT assay. The following applies: NCI-H661, 48 h. Format: functional, cell-based. For orientation: Tetrazolium dyes change colour on reduction, which living cells bring about.
The subject of assay [2] is NCI-H661. The assay is described as follows: Increase in E-cadherin mRNA expression in human NCI-H661 cells at 300 nM by qRT-PCR relative to control. Format: functional. On the technique in general: Real-time PCR tracks product formation cycle by cycle.
The subject of assay [3] is NCI-H661. Nature of the assay: Increase in semaphoring 3F mRNA expression in human NCI-H661 cells at 300 nM by qRT-PCR relative to control. Format: functional.
For assay [4], the target named is Histone deacetylase (Homo sapiens) (UniProt Q13547+O15379+Q9UBN7+Q92769+Q9UQL6+Q8WUI4+Q9BY41+Q96DB2+P56524+Q9UKV0+Q969S8). Nature of the assay: Inhibition of HDAC in human NCI-H661 cells assessed as induction of histone H4 acetylation at 3 uM after 6 hrs by Western blot analysis. It is filed as cell-based. The essentials: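 NCI-H661 cells exposed to compound for 6 h, then lysed and probed by Western blot for acetylated histone H4, with tubulin acetylation blotted alongside. Blots shown are representative of three independent experiments.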
On the technique in general: In western blotting, separated proteins are transferred to a membrane and probed.

Calls of active or inactive are those of the source. No cut-off for these calls is given here.

The source of these data is ChEMBL document CHEMBL1138493, “Synthesis and modeling of new benzofuranone histone deacetylase inhibitors that stimulate tumor suppressor gene expression” (J Med Chem, 2009).

`CC(/C=C/C(=O)NO)=C\[C@@H](C)C(=O)c1ccc(N(C)C)cc1` [TRICHOSTATIN] came in with a half-inhibitory concentration (IC50) with NCI-H661 [1] of 100 nM. The results for the “fold change (FC)” value in the assay on NCI-H661 [2] and with NCI-H661 [3] were 50 and 4, respectively.

As to `CC(/C=C/C(=O)NO)=C\C1(C)Oc2ccccc2C1=O` (centres undefined), in assay [4], the result was Active.

One may read the IC50 as the concentration at which inhibition is half-maximal. Low readings indicate higher potency, high ones lower potency.
